In the assay the test system is Mycobacterium tuberculosis. Briefly: Antimycobacterial activity against INH-resistant Mycobacterium tuberculosis mc2497 after 10 to 14 days. Conditions: time 10-14 day. The format is functional, organism-based. Put shortly: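 MIC99 determined in whole cells, tested in triplicate with INH as the positive control. Strains were wild-type, pMV306, pMV306-pks13 and INH-resistant mc2 497. Susceptibility was scored relative to the parental strain: S where the MIC99 was at most 2x the parental MIC99.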

Activity calls are given as the source filed them. The rule behind the calls is not given here.

Regarding `CCOC(=O)c1cc(-c2ccccc2)sc1NC(=O)CBr`, the result was inactive. As for `COC(=O)c1cc(-c2cc(F)cc(F)c2)sc1NC(=O)CCl`, the result was inactive. In the case of `NNC(=O)c1ccncc1` [ISONIAZID], the result was inactive. To `COC(=O)c1ccsc1NC(=O)CCl` belongs “inactive”; to `COC(=O)c1cc(-c2cccc(F)c2)sc1NC(=O)CCl`, “inactive”. Take `COC(=O)c1cc(-c2ccc(F)cc2)sc1NC(=O)CCl`: the outcome was inactive. As to `COC(=O)c1cc(-c2ccc(C(F)(F)F)cc2)sc1NC(=O)CCl`, the result was inactive. In the case of `COC(=O)c1cc(-c2ccccc2)sc1NC(=O)CCl`, the outcome was inactive. Regarding `COC(=O)c1cc(-c2cc3ccccc3s2)sc1NC(=O)CCl`, the result was inactive.

Turning to `CO[C@H]1/C=C/O[C@@]2(C)Oc3c(C)c(O)c4c(O)c(c(/C=N/N5CCN(C)CC5)c(O)c4c3C2=O)NC(=O)/C(C)=C\C=C\[C@H](C)[C@H](O)[C@@H](C)[C@@H](O)[C@@H](C)[C@H](OC(C)=O)[C@@H]1C` [RIFAMPIN], the outcome was Active.

For the origin of these results see ChEMBL document CHEMBL4706573, “Synthesis and evaluation of thiophene based small molecules as potent inhibitors of Mycobacterium tuberculosis” (Eur J Med Chem, 2020).
